In ChEMBL document CHEMBL1165950, “Design and synthesis of new potent anticancer pyrazoles with high FLT3 kinase inhibitory selectivity” (Bioorg Med Chem, 2010):

How the values were obtained:
Type in all cases: functional
SF-539 = assay: Cytotoxicity against human SF539 cells assessed as cell growth at 100 nM after 48 hrs by sulforhodamine B assay; settings: SF-539, 48 h, read-out: Activity
M14 = assay: Cytotoxicity against human M14 cells assessed as cell growth at 100 nM after 48 hrs by sulforhodamine B assay; settings: M14, 48 h, read-out: Activity
DU-145 = assay: Cytotoxicity against human DU145 cells assessed as cell growth at 0.001 uM after 48 hrs by sulforhodamine B assay; settings: DU-145, 48 h, read-out: Activity
K562 = assay: Cytotoxicity against human K562 cells assessed as cell growth at 0.01 uM after 48 hrs by sulforhodamine B assay; settings: K562, 48 h, read-out: Activity
786-0 [1] = assay: Cytotoxicity against human 786-0 cells assessed as cell growth at 100 nM after 48 hrs by sulforhodamine B assay; settings: 786-0, 48 h, read-out: Activity
How it was run: (§1)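 NCI-60 five-dose screen. Cells were grown in RPMI 1640 with 5% FBS and 2 mM L-glutamine, plated at 5000–40,000 cells/well and preincubated for 24 h. Time-zero plates were TCA-fixed. DMSO-solubilized drug was added at five concentrations (10-fold or ½-log serial dilutions) for 48 h at 37 °C, 5% CO2. Cells were TCA-fixed, stained with 0.4% SRB and read at 515 nm. Percent growth used time-zero, control and test absorbances.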

T47D = assay: Cytotoxicity against human T47D cells assessed as cell growth at 100 nM after 48 hrs by sulforhodamine B assay; settings: read-out: Activity
UACC-62 = assay: Cytotoxicity against human UACC62 cells assessed as cell growth at 10 uM; settings: read-out: Activity
How it was run: (§2)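 NCI-60 screen: cells grown in RPMI 1640 with 5% FBS and 2 mM L-glutamine, plated at 5000–40,000 cells/well according to doubling time, and preincubated 24 h at 37 °C, 5% CO2. The single 10 µM dose (DMSO stock) was added, then incubated 48 h. Cells were TCA-fixed and stained with 0.4% SRB, read at 515 nm, and growth % calculated against time-zero and control plates.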

OVCAR-5 [2] = assay: Cytotoxicity against human OVCAR5 cells assessed as cell growth at 10 uM; settings: read-out: Activity; how it was run: as §2
786-0 [3] = assay: Cytotoxicity against human 786-0 cells assessed as cell growth at 10 uM; settings: read-out: Activity
How it was run: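 Single-dose NCI-60 screen at 10 µM. Cells were grown in RPMI 1640 with 5% FBS and 2 mM L-glutamine, then treated for 48 h at 37 °C. Protein was measured by SRB staining with absorbance at 515 nm. Percentage growth was recorded, and inhibition percentage was calculated as 100 minus growth percentage.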

PC-3 [4] = assay: Cytotoxicity against human PC3 cells assessed as cell growth at 10 uM; settings: read-out: Activity; how it was run: as §2
MDA-MB-468 = assay: Cytotoxicity against human MDA-MB-468 cells assessed as cell growth at 10 uM; settings: read-out: Activity; how it was run: as §2
HT-29 = assay: Cytotoxicity against human HT-29 cells assessed as cell growth at 1 uM after 48 hrs by sulforhodamine B assay; settings: HT-29, 48 h, read-out: Activity
KM12 = assay: Cytotoxicity against human KM12 cells assessed as cell growth at 1 uM after 48 hrs by sulforhodamine B assay; settings: KM12, 48 h, read-out: Activity
MOLT-4 = assay: Cytotoxicity against human MOLT4 cells assessed as cell growth at 0.01 uM after 48 hrs by sulforhodamine B assay; settings: MOLT-4, 48 h, read-out: Activity
HOP-92 = assay: Cytotoxicity against human HOP92 cells assessed as cell growth at 0.01 uM after 48 hrs by sulforhodamine B assay; settings: HOP-92, 48 h, read-out: Activity
UACC-257 = assay: Cytotoxicity against human UACC257 cells assessed as cell growth at 1 uM after 48 hrs by sulforhodamine B assay; settings: UACC-257, 48 h, read-out: Activity
SK-MEL-5 [5] = assay: Cytotoxicity against human SK-MEL-5 cells assessed as cell growth at 0.01 uM after 48 hrs by sulforhodamine B assay; settings: SK-MEL-5, 48 h, read-out: Activity
OVCAR-4 = assay: Cytotoxicity against human OVCAR4 cells assessed as cell growth at 0.01 uM after 48 hrs by sulforhodamine B assay; settings: OVCAR-4, 48 h, read-out: Activity
OVCAR-5 [6] = assay: Cytotoxicity against human OVCAR5 cells assessed as cell growth at 0.01 uM after 48 hrs by sulforhodamine B assay; settings: OVCAR-5, 48 h, read-out: Activity
OVCAR-3 = assay: Cytotoxicity against human OVCAR-3 cells assessed as cell growth at 0.001 uM after 48 hrs by sulforhodamine B assay; settings: OVCAR-3, 48 h, read-out: Activity
A498 = assay: Cytotoxicity against human A498 cells assessed as cell growth at 0.001 uM after 48 hrs by sulforhodamine B assay; settings: A498, 48 h, read-out: Activity; how it was run: as §1
UO-31 = assay: Cytotoxicity against human UO31 cells assessed as cell growth at 0.001 uM after 48 hrs by sulforhodamine B assay; settings: UO-31, 48 h, read-out: Activity
PC-3 [7] = assay: Cytotoxicity against human PC3 cells assessed as cell growth at 0.001 uM after 48 hrs by sulforhodamine B assay; settings: PC-3, 48 h, read-out: Activity
SNB-75 = assay: Growth inhibition of human SNB75 cells after 48 hrs by sulforhodamine B assay; settings: SNB-75, 48 h
How it was run: (§3)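 NCI 60-cell screen, five-dose mode. Cells grown in RPMI 1640 with 5% FBS and 2 mM L-glutamine and plated at 5000-40,000 cells/well according to doubling time. After 24 h preincubation, a Tz plate was TCA-fixed. Five concentrations (10-fold or 1/2 log dilutions) were applied for 48 h at 37 °C. SRB staining read at 515 nm. IC50 taken from [(Ti-Tz)/(C-Tz)]×100 = 50.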

NCI/ADR-RES = assay: Growth inhibition of human NCI/ADR-RES cells after 48 hrs by sulforhodamine B assay; how it was run: as §3
A549 = assay: Cytotoxicity against human A549 cells assessed as cell growth at 100 nM after 48 hrs by sulforhodamine B assay; settings: A549, 48 h, read-out: Activity; how it was run: as §1
HOP-62 = assay: Cytotoxicity against human HOP62 cells assessed as cell growth at 100 nM after 48 hrs by sulforhodamine B assay; settings: HOP-62, 48 h, read-out: Activity
SR = assay: Cytotoxicity against human SR cells assessed as cell growth at 10 uM after 48 hrs by sulforhodamine B assay; settings: read-out: Activity
HCT-15 = assay: Cytotoxicity against human HCT15 cells assessed as cell growth at 10 uM after 48 hrs by sulforhodamine B assay; settings: HCT-15, 48 h, read-out: Activity
SK-MEL-5 [8] = assay: Cytotoxicity against human SK-MEL-5 cells assessed as cell growth at 10 uM after 48 hrs by sulforhodamine B assay; settings: SK-MEL-5, 48 h, read-out: Activity
SN12C = assay: Cytotoxicity against human SN12C cells assessed as cell growth at 10 uM after 48 hrs by sulforhodamine B assay; settings: read-out: Activity
[9] = read-out: LC50 (the source's name)

With Cc1cc(O)cc(-c2nn(CC#N)cc2-c2ccnc(-c3ccc(Oc4ccccc4)cc3)c2)c1 the growth at 0.1 µM (SF-539) was 92%, the growth at 0.1 µM (M14) was 94% and the growth at 0.001 µM (DU-145) was 104%. For the same compound, the growth at 0.01 µM (K562) was 44%, the growth at 0.1 µM (786-0 [1]) was 91% and the growth at 0.1 µM (T47D) was 84%. The growth at 10 µM (UACC-62) was 68.1%, the growth at 10 µM (OVCAR-5 [2]) was 96.8% and the growth at 10 µM (786-0 [3]) was 58.1%. For the same compound, the growth at 10 µM (PC-3 [4]) was 66.4%, the growth at 10 µM (MDA-MB-468) was 6.32% and the growth at 1 µM (HT-29) was -65%. For the same compound, the growth at 1 µM (KM12) was -39%, the growth at 0.01 µM (MOLT-4) was 93% and the growth at 0.01 µM (HOP-92) was 59%. For the same compound, the growth at 1 µM (UACC-257) was -7%, the growth at 0.01 µM (SK-MEL-5 [5]) was 93% and the growth at 0.01 µM (OVCAR-4) was 112%. The growth at 0.01 µM (OVCAR-5 [6]) was 72%, the growth at 0.001 µM (OVCAR-3) was 92% and the growth at 0.001 µM (A498) was 88%. The growth at 0.001 µM (UO-31) was 91%, the growth at 0.001 µM (PC-3 [7]) was 98% and the GI50 (SNB-75) was 3.82 µM. For the same compound, the TGI (SNB-75) was 17.1 µM, the CC50 (SNB-75; [9]) was 42 µM and the GI50 (NCI/ADR-RES) was 2.06 µM. It also gave a TGI (NCI/ADR-RES) of 4.56 µM, a CC50 (NCI/ADR-RES; [9]) of 15.8 µM and a growth at 0.1 µM (A549) of 87%. The growth at 0.1 µM (HOP-62) was 101%, the growth at 10 µM (SR) was -12% and the growth at 10 µM (HCT-15) was -73%. It also gave a growth at 10 µM (SK-MEL-5 [8]) of -100% and a growth at 10 µM (SN12C) of -87%.
